Reference: publication PMC7341966 (Journal of medicinal chemistry, 2018)
Square brackets hold non-standard residues; d marks the D form. Peptide text beside a SMILES is read from it. * marks the point of attachment. X4 = CC[C@H](C)[C@@H](OC(=O)[C@H](Cc1ccccc1)N(C)C)C(=O)*; X1 = CC[C@H](C)[C@@H](OC(=O)/C=C/c1ccccc1)C(=O)*; X3 = CC[C@H](C)[C@@H](OC(=O)/C=C\c1ccccc1)C(=O)*; X5 = CC[C@H](C)[C@@H](OC(=O)C#Cc1ccccc1)C(=O)*; X2 = CC[C@H](C)[C@@H](OC(=O)CCc1ccccc1)C(=O)*; Hmp(2R,3S) = CC[C@H](C)[C@@H](O)C(=O)O; dNMeF = CN[C@H](Cc1ccccc1)C(=O)O; NMeL = CN[C@@H](CC(C)C)C(=O)O; dHiv = CC(C)[C@@H](O)C(=O)O

Columns and labels:
[1] = tested on: MDA-MB-231 breast cancer cells; assay: MTT cell viability assay in MDA-MB-231 cells; format: cell-based; settings: MDA-MB-231, 48 h; for cytotoxicity: MTT, up to 100 μM
Outline: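 MDA-MB-231 cells kept in DMEM with 10% FBS were seeded at 10,000 cells/well. After 24 h they were exposed to graded test compound or DMSO solvent control for 48 h. Viability was measured by MTT.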

Kallikrein 7 (KLK7) = Kallikrein 7 (KLK7) (Homo sapiens, UniProt P49862); assay: Protease inhibition assay, fluorescent peptide substrate; format: biochemical
[2] = tested on: panel of 241 GPCR targets; assay: GPCR profiling, gpcrMAX and orphanMAX panels; format: cell-based; settings: 10 μM; hit = > 50% activity or inhibition
Outline: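 PathHunter β-arrestin enzyme fragment complementation in HEK293, CHO or U2OS lines stably expressing ProLink-tagged GPCR and EA-tagged β-arrestin. Test compound was 10 μM, one also at 20 μM; vehicle 1% final. Agonist mode: 90 or 180 min at 37 °C or RT. Chemiluminescence read after 1 h detection reagent. % activity/inhibition taken versus vehicle and control ligand.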

[3] = tested on: CXCR7, CCR10, OXTR, SSTR3, and TACR2; assay: GPCR secondary screen, dose-response against the five hits; format: cell-based; settings: up to 20 μM
Outline: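 Secondary β-arrestin (PathHunter) screen on the five receptors, run in agonist and antagonist modes. Dosing was 10 points by 3-fold serial dilution from 20 μM, in duplicate, with 1% vehicle. Chemiluminescent β-galactosidase read after 1 h detection at RT.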

MDA-MB-231 cells [4] = assay: Transwell migration assay, MDA-MB-231 cells; format: cell-based; settings: 10 μM, 48 h
Outline: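 Transwell inserts with 8 μm pore PET membrane; MDA-MB-231 cells were exposed to test compound or solvent control. After incubation, non-migrated cells were wiped off, and migrated cells were crystal violet-stained and counted under a microscope.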

CCR10 = biological target: T1, CCR10 (Homo sapiens, UniProt P46092); assay: PathHunter β-Arrestin GPCR assay, antagonist mode; format: cell-based; settings: dose-response starting at 20 μM, duplicate
T1 sequence (P46092 1-362): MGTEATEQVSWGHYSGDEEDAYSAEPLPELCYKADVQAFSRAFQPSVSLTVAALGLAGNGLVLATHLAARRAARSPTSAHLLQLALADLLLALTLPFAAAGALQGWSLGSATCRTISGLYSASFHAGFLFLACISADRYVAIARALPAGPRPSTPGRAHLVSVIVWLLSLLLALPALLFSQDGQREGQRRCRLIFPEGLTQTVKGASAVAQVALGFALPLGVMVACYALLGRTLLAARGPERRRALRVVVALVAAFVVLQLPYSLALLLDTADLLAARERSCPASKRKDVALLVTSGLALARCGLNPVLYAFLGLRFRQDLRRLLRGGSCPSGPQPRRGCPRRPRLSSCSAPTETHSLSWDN

OXTR = biological target: T2, OXTR (Homo sapiens, UniProt P30559); assay: PathHunter β-Arrestin GPCR assay, antagonist mode; format: cell-based; settings: dose-response starting at 20 μM, duplicate
T2 sequence (P30559 1-389): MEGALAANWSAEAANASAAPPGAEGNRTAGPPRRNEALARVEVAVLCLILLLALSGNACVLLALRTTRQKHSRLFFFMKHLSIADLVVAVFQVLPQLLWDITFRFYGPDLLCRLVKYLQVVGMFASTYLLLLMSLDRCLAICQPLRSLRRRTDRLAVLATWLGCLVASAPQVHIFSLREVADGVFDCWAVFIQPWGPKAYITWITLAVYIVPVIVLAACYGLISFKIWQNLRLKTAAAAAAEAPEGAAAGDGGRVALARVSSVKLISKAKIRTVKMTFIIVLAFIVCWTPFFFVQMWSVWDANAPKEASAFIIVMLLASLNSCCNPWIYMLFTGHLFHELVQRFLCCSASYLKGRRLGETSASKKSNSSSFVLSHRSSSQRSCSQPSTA

[5] = biological target: KLK7 (substrates desmoglein-2 and E-cadherin) (Homo sapiens, UniProt P49862); assay: Cleavage of KLK7 downstream substrates, biochemical assay; settings: 10 μM
[6] = tested on: MDA-MB-468 breast cancer cells; assay: Dsg-2 shedding in MDA-MB-468 cells; format: cell-based
[7] = tested on: MDA-MB-468 breast cancer cells; assay: Transwell migration assay, MDA-MB-468 cells; format: cell-based; settings: 48 h
Outline: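 5000 MDA-MB-468 cells in DMEM with 10% FBS were treated with graded test compound or solvent control. They were seeded into 8 μm pore PET transwell inserts, with the same compound concentration in complete medium on the other side. After 48 h at 37 °C, 5% CO2, non-migrated cells were swabbed off, and migrated cells were crystal violet-stained and counted microscopically. Triplicate.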

SSTR3 = SSTR3 (Homo sapiens, UniProt P32745); assay: PathHunter β-Arrestin GPCR assay, antagonist mode; format: cell-based; settings: dose-response starting at 20 μM, duplicate
plasma kallikrein = settings: read-out: Ki plasma kallikrein; cited from earlier work
MDA-MB-231 cells [8] = assay: CCL27-induced proliferation of MDA-MB-231 cells; format: cell-based; settings: serum deprived conditions, 48 h
Outline: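 MDA-MB-231 cells (10,000/well) were seeded in serum-free DMEM for 24 h. For the CCL27 response, cells got graded CCL27 for 48 h. For inhibition, cells were pretreated with test compound for 2 h, then given CCL27 (1 μg/mL final) and incubated 48 h. Viability was read by MTT against solvent control. Mean ± SD, n = 3, two-tailed unpaired t test.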

Chain of Kallikrein 7 (KLK7) (P49862 30-253): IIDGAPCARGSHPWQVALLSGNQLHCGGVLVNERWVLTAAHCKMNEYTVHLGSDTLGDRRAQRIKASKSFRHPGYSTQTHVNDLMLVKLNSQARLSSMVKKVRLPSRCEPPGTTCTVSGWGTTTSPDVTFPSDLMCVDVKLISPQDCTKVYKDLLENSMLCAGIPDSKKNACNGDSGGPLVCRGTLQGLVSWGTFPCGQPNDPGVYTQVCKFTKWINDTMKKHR
Chain of SSTR3 (P32745 whole entry): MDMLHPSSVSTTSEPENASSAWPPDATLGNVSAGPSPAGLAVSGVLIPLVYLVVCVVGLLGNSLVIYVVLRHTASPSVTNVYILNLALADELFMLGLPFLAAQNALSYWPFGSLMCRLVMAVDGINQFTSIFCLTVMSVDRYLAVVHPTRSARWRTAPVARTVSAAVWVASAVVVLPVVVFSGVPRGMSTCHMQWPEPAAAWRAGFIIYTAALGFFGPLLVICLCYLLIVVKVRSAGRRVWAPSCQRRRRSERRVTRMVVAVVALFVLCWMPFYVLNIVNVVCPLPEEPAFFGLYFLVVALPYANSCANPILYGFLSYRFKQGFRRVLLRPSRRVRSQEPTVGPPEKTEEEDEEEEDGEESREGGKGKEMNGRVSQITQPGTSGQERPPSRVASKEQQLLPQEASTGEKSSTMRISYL
Chain of KLK7 (substrates desmoglein-2 and E-cadherin) (P49862 30-253): as the sequence (P49862 30-253) above

CC[C@H](C)[C@@H](O)C(=O)N1CCC[C@H]1C(=O)NCC(=O)N(C)[C@@H](CC(C)C)C(=O)N[C@@H](C)C(=O)N(C)[C@H](Cc1ccccc1)C(=O)N1CCC[C@H]1C(=O)OC [Compound 1, brintonamide A] ({Hmp(2R,3S)}-PG[NMeL]A[dNMeF]P-OMe)
cytotoxicity [1]: did not show any cytotoxicity
IC50 (Kallikrein 7 (KLK7)): ~20 µM
hits in GPCR profiling [2]: did not show any hits
activity against the tested GPCR targets [3]: did not show any activity
inhibition of migration (MDA-MB-231 cells [4]): inactive

COC(=O)[C@@H]1CCCN1C(=O)[C@@H](Cc1ccccc1)N(C)C(=O)[C@H](C)NC(=O)[C@H](CC(C)C)N(C)C(=O)CNC(=O)[C@@H]1CCCN1C(=O)[C@H](O)C(C)C [Compound 2, brintonamide B] (H-[dHiv]PG[NMeL]A[dNMeF]P-OMe)
cytotoxicity [1]: did not show any cytotoxicity
activity against the tested GPCR targets [3]: did not show any activity

CC[C@H](C)[C@@H](OC(=O)[C@H](Cc1ccccc1)N(C)C)C(=O)N1CCC[C@H]1C(=O)NCC(=O)N(C)[C@@H](CC(C)C)C(=O)N[C@@H](C)C(=O)N(C)[C@H](Cc1ccccc1)C(=O)N1CCC[C@H]1C(=O)OC [Compound 3, brintonamide C] (X4-PG[NMeL]A[dNMeF]P-OMe)
IC50 antagonist CCR10 (CCR10): did not show any activity
IC50 antagonist OXTR (OXTR): did not show any activity

CC[C@H](C)[C@@H](OC(=O)/C=C/c1ccccc1)C(=O)N1CCC[C@H]1C(=O)NCC(=O)N(C)[C@@H](CC(C)C)C(=O)N[C@@H](C)C(=O)N(C)[C@H](Cc1ccccc1)C(=O)N1CCC[C@H]1C(=O)OC [Compound 4, brintonamide D] (X1-PG[NMeL]A[dNMeF]P-OMe)
cytotoxic effects ([1]; up to 10 μM (Figure 6B)): no cytotoxic effects
IC50 (Kallikrein 7 (KLK7)): ~20 µM
IC50 antagonist CCR10 (CCR10): submicromolar activity
activity against the tested GPCR targets [3]: active against all five tested GPCR targets
cleavage of KLK7 downstream substrates desmoglein-2 and E-cadherin [5]: partially inhibited
Dsg-2 shedding [6]: unable to decrease Dsg-2 shedding
migration of MDA-MB-468 cells [7]: inhibiting the migration

CC[C@H](C)[C@@H](OC(=O)/C=C\c1ccccc1)C(=O)N1CCC[C@H]1C(=O)NCC(=O)N(C)[C@@H](CC(C)C)C(=O)N[C@@H](C)C(=O)N(C)[C@H](Cc1ccccc1)C(=O)N1CCC[C@H]1C(=O)OC [Compound 5, brintonamide E] (X3-PG[NMeL]A[dNMeF]P-OMe)
IC50 antagonist SSTR3 (SSTR3): inactive

CC[C@H](C)[C@@H](OC(=O)CCc1ccccc1)C(=O)N1CCC[C@H]1C(=O)NCC(=O)N(C)[C@@H](CC(C)C)C(=O)N[C@@H](C)C(=O)N(C)[C@H](Cc1ccccc1)C(=O)N1CCC[C@H]1C(=O)OC [Compound 6, dehydro-brintonamide D/E] (X2-PG[NMeL]A[dNMeF]P-OMe)
IC50 antagonist SSTR3 (SSTR3): inactive

CC[C@H](C)[C@@H](OC(=O)C#Cc1ccccc1)C(=O)N1CCC[C@H]1C(=O)NCC(=O)N(C)[C@@H](CC(C)C)C(=O)N[C@@H](C)C(=O)N(C)[C@H](Cc1ccccc1)C(=O)N1CCC[C@H]1C(=O)OC [Compound 7, dihydro-brintonamide D/E] (X5-PG[NMeL]A[dNMeF]P-OMe)
activity against the tested GPCR targets [3]: did not exhibit any activity

Ecallantide
Ki (plasma kallikrein): 0.025 nM

B1: CCL27: C-C motif chemokine ligand 27, ligand of CCR10 (protein, UniProt Q9Y4X3 25-112, looked up)
C-C motif chemokine 27: FLLPPSTACCTQLYRKPLSDKLLRKVIQVELQEADGDCHLQAFVLHLAQRSICIHPQNPSLSQWFEHQERKLHGTLPKLNFGMLRKMG
cell proliferation in response to CCL27 stimulation (MDA-MB-231 cells [8]): increased in a dose-dependent manner
